# Bioassay records deposited in PubChem BioAssay by several laboratories.
# Lipid droplet – hepatic lipid droplet formation modulation; AID 1656; AML12 mouse hepatocytes, oleate lipid droplets, BODIPY imaging; inhibition, % at 6.5 µM; 240,000 compounds, 0.4% hits;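 active = lipid droplet intensity inhibited by at least 50%, with more than 500 cells counted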
#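 Assay system: AML12 mouse liver cells | Compound dosing: One dose, 6.5 µM compound | Read-out basis: Droplet intensity reduction, % inhibition | Measured by: Fluorescence imaging, 20x objective, two fields per well | Schedule: Overnight treatment with compound plus oleate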
# SR-BI DiI-HDL act – enhances SR-BI lipid uptake from DiI-HDL. activation, % at 12.5 µM. 320,000 compounds, 0.096% hits. CHO ldlA[mSR-BI] cells, DiI-HDL uptake fluorescence, 3 h; 100 = double the neutral-control signal;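 active = mean replicate activation of at least 60% and every replicate at or above 60%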;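 note: 0% = median plate neutral-control signal and 100% = twice that signal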
#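 Material – SR-BI-overexpressing, LDLR-lacking CHO cells · Medium – BSA-supplemented, HEPES-buffered Ham's F12, pH 7.4 · Doses – single concentration · Times – compound with DiI-HDL co-incubation, 3 h at 37 °C · Measured by – bottom-read fluorescence, 550/595 nm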
# SMARCA2 act – SMARCA2 function activation, primary screen | 370,000 compounds, 1% hits | MG213 cells, MMTV-luciferase reporter, dexamethasone, overnight | activation, % at 9.1 µM; in the data active = activation above about 7.8%;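 note: 0% = vehicle wells and 100% = reference activator wells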
# AHR act – activates the human aryl hydrocarbon receptor; 320,000 compounds, 2.5% hits; AID 2796; activation, % at 5 µM; P35869; AHR-responsive luciferase reporter cells, luminescence; in the data active = activation above about 47%;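 note: 0% = vehicle wells and 100% = reference agonist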
# SR-BI HDL uptake – mouse SR-BI HDL lipid transfer inhibition. Q61009. ldlA[mSR-BI] CHO cells, DiI-HDL uptake fluorescence, 3 h. inhibition, % at 12.5 µM. 320,000 compounds, 0.96% hits. AID 488896;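 active = mean replicate inhibition of at least 70% and a set share of replicates each scoring 70 or more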;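 note: 0% = median of neutral control wells and 100% = median of positive control wells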
# Target sequence (Q61009 whole entry, looked up): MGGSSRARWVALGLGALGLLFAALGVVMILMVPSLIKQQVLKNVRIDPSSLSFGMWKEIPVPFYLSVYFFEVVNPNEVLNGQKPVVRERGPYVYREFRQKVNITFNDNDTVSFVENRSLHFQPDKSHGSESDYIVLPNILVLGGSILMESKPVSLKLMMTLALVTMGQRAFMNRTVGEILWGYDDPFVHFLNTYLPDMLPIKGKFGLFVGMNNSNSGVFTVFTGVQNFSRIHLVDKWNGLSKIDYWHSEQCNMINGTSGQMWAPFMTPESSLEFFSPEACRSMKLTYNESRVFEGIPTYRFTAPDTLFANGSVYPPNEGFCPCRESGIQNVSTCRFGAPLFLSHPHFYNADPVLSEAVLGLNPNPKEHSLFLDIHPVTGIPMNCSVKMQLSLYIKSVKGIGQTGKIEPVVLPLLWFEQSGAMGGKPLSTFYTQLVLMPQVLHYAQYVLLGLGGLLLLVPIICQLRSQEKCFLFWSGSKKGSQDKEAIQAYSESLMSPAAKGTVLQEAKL
# CR mimetic SO – yeast age-related superoxide inhibition as caloric restriction mimetic. S. cerevisiae aged cells, superoxide DHE fluorescence; stronger effect = lower value. superoxide response (% of plate mean), % at 10 µM. 330,000 compounds, 0.18% hits. AID 2690;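 active = superoxide response under a set limit, about three screen SD below normal, cut at about 65% in these data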;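 note: yeast aged for seven days with compound at 30 °C before DHE staining; 100% = average MFI of all compound-treated wells on the plate with controls excluded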
# * = called active by the depositor; ? = inconclusive; . = no result shown; ! = a repeat was not active. Shown are actives, neighbours in structure and some others; about 4.3% of the full set was active somewhere.
SMILES,Lipid droplet,SR-BI DiI-HDL act,SMARCA2 act,AHR act,SR-BI HDL uptake,CR mimetic SO
Cc1cccc(C)c1NC(=O)COC(=O)c1ccccc1Nc1ccccc1,-2,-82,-3,0,82*,86
COc1cc2c(c(OC3OC(CO)C(O)C(O)C3O)c1)C(=O)CC(c1ccc(O)cc1)O2 (configuration not stated),.,.,0,.,.,.
CC1Sc2ccc(S(=O)(=O)N3CCC(C(=O)NCCc4ccccc4)CC3)cc2NC1=O (configuration not stated),-3,15,0,3,-15,99
O=C(NCCCn1ccnc1)Nc1cccc(Cl)c1,-2,23,0,60*,-23,95
O=C(COc1cccc(F)c1)Nc1nc(-c2cccnc2)cs1,.,-7,0,54*,7,108
COC(=O)c1sc(NC(=O)c2ccco2)c(C#N)c1C,1,2,-3,4,-2,112
CN(C)S(=O)(=O)c1cc(NC(=O)[C@H](Cc2ccccc2)N2C(=O)c3ccccc3C2=O)ccc1Cl,0,-44,-2,71*,44,92
Cc1sc2nc(SCC(=O)NCc3ccco3)[nH]c(=O)c2c1C,-1,3,-4,55*,-3,105
O=C(Nc1ccccc1)Nc1nc2ncccn2c1-c1ccc(C(F)(F)F)cc1,.,.,-2,.,.,.
CSc1ncccc1C(=O)Nc1nccs1,-8,-2,-2,22,2,98
CN(Cc1ccc(F)cc1)C(=O)CCc1nnc(-c2ccccc2)o1,-2,-4,2,8,4,91
CCC(C)N(C(=O)CSc1nnc(-c2cccnc2)n1C1CCCCC1)C(C)CC (configuration not stated),.,.,3,.,.,.
COc1ccc2c(c1)CC(C)C/C2=N\NC(=O)c1ccco1 (configuration not stated),-3,-4,3,3,4,91
C=CCNC(=O)c1cnc2n(c1=O)CCS2,-6,-10,7.9*,-4,10,101
Cc1c(/C=N/Nc2nc3ccccc3[nH]2)c2ccccc2n1C,26,-37,-3,108*,37,83
Cc1ccc(Cn2cc(CN(C(C)(C)C)S(=O)(=O)c3ccc(F)cc3Br)nn2)cc1,.,.,-3,.,.,.
CCc1noc(C)c1C(=O)Nc1nc2c(F)cc(F)cc2s1,.,9,1,61*,-9,89
CNC(C)C#Cc1ccc2oc3cccc(OC)c3c(=O)c2c1 (configuration not stated),9,-24,7,-5,24,97
CC(NCc1ccco1)C(=O)N1CCN(c2ccc(F)cc2)CC1 (configuration not stated),.,.,7,.,.,.
CC(C)(C)C(=O)Nc1cccc(-c2nc3ccccc3[nH]2)c1,-1,-5,2,61*,5,98
Cc1ccc(N2NC(C)(c3cccs3)NC2=S)cc1 (configuration not stated),-8,11,-2,52*,-11,92
CCOC(=O)[C@@]12CCC3=C1N(CCC3)C(=O)[C@H](CC(=O)N1CCCCC1)C2,.,.,-2,.,.,.
CC(=O)Nc1ccc(NC(=O)c2cc(-c3ccc(C)c(C)c3O)n[nH]2)cc1,.,-73,1,1,73*,120
CC1=Nc2ccc(C)cc2/C1=C/c1c(N)n2oc(C)cc2nc1=O,-17,-66,-4,6,93*!,114
O=C1[C@@H](C2CCCCC2)[C@@H]2c3ccccc3C=NN2[C@@H]2c3ccccc3C=NN12,.,.,-4,.,.,.
SMILES,Lipid droplet,SR-BI DiI-HDL act,SMARCA2 act,AHR act,SR-BI HDL uptake,CR mimetic SO
COC(=O)C1=C(C)N(C)C(=NCc2ccc3c(c2)OCO3)NC1c1cccc(Cl)c1 (configuration not stated),.,.,0,.,.,.
C[C@@H]1CCN(C2CC2)S(=O)(=O)c2c(cccc2N2CC[C@H](O)C2)O1,.,.,1,.,.,.
CCn1c2ccc(Cl)cc2c2nc3ccccc3nc21,.,.,2,53*,.,89
O=C1CC(c2ccccc2)CC(O)=C1C=Nc1ccc(Cl)cc1 (configuration not stated),-6,9,1,55*,-9,100
COC(=O)[C@]12C[C@H](CC(=O)NCCc3ccccc3OC)C(=O)N(Cc3ccco3)C1=C[C@H](C1CCCC1)O[C@@H]2C,.,.,-2,.,.,.
CCN1CCN(C(=O)c2ccc(COc3cccc(Cl)c3)o2)CC1,-12,-13,2,12,13,94
Cc1ccc(C2CC(c3cccs3)=NN2C(=O)CSc2nc3ccccc3o2)cc1 (configuration not stated),35,30,-3,75*,-30,105
CNC(=S)N(CCc1c(C)[nH]c2ccc(C)cc12)Cc1ccco1,-11,-16,-4,55*,16,91
CCOC(=O)C1=C(C(=O)OCC)C2N(Cc3ccc(Br)cc3)c3ccccc3[C@@]23C[C@@H](C(=O)OC)N(S(=O)(=O)c2ccc(Br)cc2)C3=N1 (some centres not stated),.,.,-1,.,.,.
Cc1cc(NS(=O)(=O)c2ccc(NC(=O)CSc3nnc(-c4ccco4)n3-c3ccc(Cl)cc3)cc2)nc(C)n1,.,.,-8,.,.,.
O=c1c2ccccc2n(Cc2ccccc2)n1[C@@H](Cc1ccccc1)Cn1cc(C2CCCC2)nn1,.,.,-3,.,.,.
COc1ccccc1NC(=O)c1cc2cc(Br)ccc2cc1O,14,-74,-8,55*,?,92
CC(O)CNc1nc2ccccc2n1-c1ncnc2sc3c(c12)CCC3 (configuration not stated),.,-14,-3,59*,14,99
OCC1COC(c2ccccc2)=N1 (configuration not stated),.,.,2,.,.,.
CCCc1cnc(N2CCN(C(=O)c3ccc(F)cc3)CC2)nc1,2,7,0,0,-7,103
O=C(CSc1nc2ccccc2s1)NNC(=S)Nc1ccccc1,1,-3,2,27,3,76
COc1ccccc1-c1nnc(SCC(=O)Nc2ccc(Cl)cc2Cl)o1,13,-9,-1,57*,9,99
COCCNC(=S)N(CCc1c(C)[nH]c2ccccc12)Cc1ccco1,-38,-61,-3,11,61,110
Cn1c(=O)cc(OCC(=O)N2CCCc3ccccc32)c2ccccc21,-8,-2,-2,50*,2,123
O=C(Nc1ccc(F)cc1F)c1csc(-c2ccncc2)n1,-33,9,0,51*,-9,96
CSc1nnc(Cc2cc(=O)[nH]c(=O)[nH]2)n1-c1cc(C)ccc1C,25,70*,-1,8,-70,103
COC(=O)[C@]12C[C@H](CC(=O)NCc3ccc(C)o3)C(=O)N(Cc3ccc4c(c3)OCO4)C1=C[C@H](COCc1ccccc1)O[C@@H]2C,.,.,-2,.,.,.
CCOC(=O)c1c(C)[nH]c(C(=O)COC(=O)c2ccc(N3CCCC3=O)cc2)c1C,.,63*,2,0,-63,77
